How the values were obtained:
K562/R7 = assay: Inhibition of p-gp (unknown origin) in doxorubicin-resistant human K562/R7 cells assessed as increase in daunorubicin accumulation measured as fluorescence ratio at 10 uM incubated for 1 hr with 10 uM daunorubicin by flow cytometry relative to control; format: cell-based
Outline: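 Resistant K562/R7 cells ([…]) incubated 1 h at 37 °C in RPMI 1640 with daunorubicin 10 µM, with or without steroid at 10 µM; intracellular fluorescence read by flow cytometry. Accumulation index = daunorubicin fluorescence ratio with/without modulator. Cyclosporin A as positive control. Duplicates, at least three separate experiments.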

[1] = Intrinsic cytotoxicity against human K562 cells assessed as cell survival […] by MTT assay; format: cell-based; conditions: read-out: Survival

COC(=O)CCC(C)[C@H]1CC[C@H]2[C@@H]3[C@H](O[C@@H]4CCCCO4)C[C@@H]4CC(=O)CC[C@]4(C)[C@H]3C[C@H](OC(=O)c3ccccc3)[C@]12C (stereo partly specified)
Ratio (K562/R7): 2.9
viability [1]: 51.3%

COC(=O)CCC(C)[C@H]1CC[C@H]2[C@@H]3[C@H](OC(=O)c4ccccc4)C[C@@H]4CC(=O)CC[C@]4(C)[C@H]3C[C@H](O[C@@H]3CCCCO3)[C@]12C (stereo partly specified)
Ratio (K562/R7): 2.1
viability [1]: 56.4%

COCCCC(C)[C@H]1CC[C@H]2[C@@H]3[C@H](OC(=O)c4ccccc4)C[C@@H]4CC(=O)CC[C@]4(C)[C@H]3C[C@H](O[C@@H]3CCCCO3)[C@]12C (stereo partly specified)
Ratio (K562/R7): 2.4
viability [1]: 54.4%

CC(=O)[C@H]1CC[C@H]2[C@H]3[C@H]([C@H](OC(=O)c4ccccc4)C[C@]12C)[C@@]1(C)CCC(=O)C[C@H]1C[C@H]3OC(=O)c1ccccc1
Ratio (K562/R7): 2.5
viability [1]: 66.4%

COCCCC(C)[C@H]1CC[C@H]2[C@@H]3[C@H](O[C@@H]4CCCCO4)C[C@@H]4CC(=O)CC[C@]4(C)[C@H]3C[C@H](OC(=O)c3ccccc3)[C@]12C (stereo partly specified)
Ratio (K562/R7): 3.4
viability [1]: 51%

COC(=O)CCC(C)[C@H]1CC[C@H]2[C@@H]3[C@H](OC4=CCOCC4)C[C@@H]4CC(=O)CC[C@]4(C)[C@H]3C[C@H](OC3=CCOCC3)[C@]12C (stereo partly specified)
Ratio (K562/R7): 3.7
viability [1]: 76.3%

COCCCC(C)[C@H]1CC[C@H]2[C@@H]3[C@H](O[C@H]4CCCCO4)C[C@@H]4CC(=O)CC[C@]4(C)[C@H]3C[C@H](OC(=O)c3ccccc3)[C@]12C (stereo partly specified)
Ratio (K562/R7): 3.1
viability [1]: 56.3%

CC#C[C@]1(O)CC[C@H]2[C@@H]3CCC4=CC(=O)CCC4=C3[C@@H](c3ccc(N(C)C)cc3)C[C@@]21C [MIFEPRISTONE]
Ratio (K562/R7): 2.4
viability [1]: 95.6%

CC(=O)[C@H]1CC[C@H]2[C@H]3[C@H]([C@H](O[C@H]4CCCCO4)C[C@]12C)[C@@]1(C)CCC(=O)C[C@H]1C[C@H]3OC(=O)c1ccccc1
Ratio (K562/R7): 2.3
viability [1]: 100%

CC(=O)[C@H]1CC[C@H]2[C@H]3[C@H]([C@H](O[C@@H]4CCCCO4)C[C@]12C)[C@@]1(C)CCC(=O)C[C@H]1C[C@H]3OC1CCCCO1 (mixture of isomers)
Ratio (K562/R7): 2.6
viability [1]: 86.7%

CC(=O)[C@H]1CC[C@H]2[C@H]3[C@H]([C@H](O[C@@H]4CCCCO4)C[C@]12C)[C@@]1(C)CCC(=O)C[C@@H]1C[C@H]3OC(=O)c1ccccc1
Ratio (K562/R7): 2.4
viability [1]: 77.8%

CC(=O)[C@H]1CC[C@H]2[C@@H]3CCC4=CC(=O)CC[C@]4(C)[C@H]3CC[C@]12C [PROGESTERONE]
Ratio (K562/R7): 1.2
viability [1]: 81.6%

COC(=O)CCC(C)[C@H]1CC[C@H]2[C@@H]3[C@H](OC(=O)c4ccccc4)C[C@@H]4CC(=O)CC[C@]4(C)[C@H]3C[C@H](O[C@H]3CCCCO3)[C@]12C (stereo partly specified)
Ratio (K562/R7): 2.7
viability [1]: 53.5%

Source: ChEMBL document CHEMBL3414422, “Synthesis of new steroidal inhibitors of P-glycoprotein-mediated multidrug resistance and biological evaluation on K562/R7 erythroleukemia cells” (J Med Chem, 2015)
